# How the values were obtained:
# Format in all cases: functional
# Aphis craccivora [1] = assay: Insecticidal activity against Aphis craccivora (cowpea aphid) assessed as mortality at 500 mg/L after 24 hr by leaf-dip method
# In short: (§1)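 Test solutions were made by dissolving compounds in N,N-dimethylformamide and diluting with water containing Triton X-100 (0.1 mg/L), giving a series of 500.0, 250.0 and 125.0 mg/L plus other concentrations for the cowpea aphid (Aphis craccivora) bioassay.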
# Aphis craccivora [2] = assay: Insecticidal activity against Aphis craccivora (cowpea aphid) assessed as mortality at 250 mg/L after 24 hr by leaf-dip method; in short: as §1
# Aphis craccivora [3] = assay: Insecticidal activity against Aphis craccivora (cowpea aphid) assessed as mortality at 125 mg/L after 24 hr by leaf-dip method; in short: as §1
# Aphis craccivora [4] = assay: Insecticidal activity against Aphis craccivora (cowpea aphid) assessed as mortality after 24 hr by leaf-dip method; in short: as §1
SMILES,mortality at 500 µg/mL (Aphis craccivora [1]),mortality at 250 µg/mL (Aphis craccivora [2]),mortality at 125 µg/mL (Aphis craccivora [3]),LC50 (Aphis craccivora [4])
O=[N+]([O-])C(/N=N/c1ccc(Br)cc1)=C1\NCCN1Cc1ccc(Cl)nc1,58.3%,–,–,–
O=[N+]([O-])C(/N=N/c1ccc(F)cc1)=C1\NCCN1Cc1ccc(Cl)nc1,100%,100%,100%,37.2 µM
CCc1cccc(CC)c1/N=N/C(=C1/NCCN1Cc1cnc(Cl)s1)[N+](=O)[O-],100%,100%,100%,11.8 µM
CC(C)c1cccc(C(C)C)c1/N=N/C(=C1/NCCN1Cc1ccc(Cl)nc1)[N+](=O)[O-],100%,100%,100%,13.8 µM
O=[N+]([O-])C(/N=N/c1ccc(F)c(Cl)c1)=C1\NCCN1Cc1ccc(Cl)nc1,8.6%,–,–,–
Cc1cc(C(F)(C(F)(F)F)C(F)(F)F)cc(C)c1/N=N/C(=C1/NCCN1Cc1ccc(Cl)nc1)[N+](=O)[O-],12.2%,–,–,–
COc1ccc(/N=N/C(=C2/NCCN2Cc2ccc(Cl)nc2)[N+](=O)[O-])cc1,47.5%,–,–,–
Cc1ccccc1/N=N/C(=C1/NCCN1Cc1ccc(Cl)nc1)[N+](=O)[O-],52.5%,–,–,–
COc1cccc(OC)c1/N=N/C(=C1/NCCN1Cc1ccc(Cl)nc1)[N+](=O)[O-],100%,100%,100%,9.9 µM
Cc1cccc(/N=N/C(=C2/NCCN2Cc2cnc(Cl)s2)[N+](=O)[O-])c1C,61.7%,–,–,–
O=[N+]([O-])C(/N=N/c1ccc([N+](=O)[O-])cc1)=C1\NCCN1Cc1cnc(Cl)s1,12.1%,–,–,–
O=[N+]([O-])C(/N=N/c1ccccc1I)=C1\NCCN1Cc1ccc(Cl)nc1,0%,–,–,–
COc1ccccc1/N=N/C(=C1/NCCN1Cc1ccc(Cl)nc1)[N+](=O)[O-],91%,76%,35.5%,–
O=[N+]([O-])C(/N=N/c1ccccc1F)=C1\NCCN1Cc1ccc(Cl)nc1,13%,–,–,–
O=[N+]([O-])C(/N=N/c1c(Cl)cccc1Cl)=C1\NCCN1Cc1cnc(Cl)s1,18.2%,–,–,–
O=[N+]([O-])C(/N=N/c1ccc([N+](=O)[O-])cc1)=C1\NCCN1Cc1ccc(Cl)nc1,4.7%,–,–,–
O=[N+]([O-])C(/N=N/c1ccccc1Cl)=C1\NCCN1Cc1ccc(Cl)nc1,7.1%,–,–,–

SMILES,mortality at 500 µg/mL (Aphis craccivora [1]),mortality at 250 µg/mL (Aphis craccivora [2]),mortality at 125 µg/mL (Aphis craccivora [3]),LC50 (Aphis craccivora [4])
Cc1cc(C)c(/N=N/C(=C2/NCCN2Cc2ccc(Cl)nc2)[N+](=O)[O-])c(C)c1,100%,100%,100%,4.99 µM
CCc1cccc(CC)c1/N=N/C(=C1/NCCN1Cc1ccc(Cl)nc1)[N+](=O)[O-],100%,100%,100%,2.8 µM
O=[N+]([O-])C(/N=N/c1ccc(F)cc1F)=C1\NCCN1Cc1ccc(Cl)nc1,12.2%,–,–,–
Cc1cc(C)c(/N=N/C(=C2/NCCN2Cc2cnc(Cl)s2)[N+](=O)[O-])c(C)c1,100%,100%,100%,–
COc1ccc(/N=N/C(=C2/NCCN2Cc2cnc(Cl)s2)[N+](=O)[O-])cc1,11.8%,–,–,–
O=[N+]([O-])C(/N=N/c1ccccc1[N+](=O)[O-])=C1\NCCN1Cc1ccc(Cl)nc1,8.2%,–,–,–
O=[N+]([O-])C(/N=N/c1ccccc1)=C1\NCCN1Cc1ccc(Cl)nc1,31.2%,–,–,–
O=[N+]([O-])C(/N=N/c1c(Cl)cccc1Cl)=C1\NCCN1Cc1ccc(Cl)nc1,6.5%,–,–,–
O=[N+]([O-])C(/N=N/c1cccc(F)c1F)=C1\NCCN1Cc1ccc(Cl)nc1,25.1%,–,–,–
Cc1cccc(/N=N/C(=C2/NCCN2Cc2ccc(Cl)nc2)[N+](=O)[O-])c1C,73.3%,–,–,–
CCc1cccc(C)c1/N=N/C(=C1/NCCN1Cc1ccc(Cl)nc1)[N+](=O)[O-],100%,100%,100%,3.74 µM
COc1cccc(OC)c1/N=N/C(=C1/NCCN1Cc1cnc(Cl)s1)[N+](=O)[O-],100%,100%,100%,14.6 µM
Cc1cccc(C)c1/N=N/C(=C1/NCCN1Cc1cnc(Cl)s1)[N+](=O)[O-],100%,100%,100%,3.5 µM
Cc1cccc(C)c1/N=N/C(=C1/NCCN1Cc1ccc(Cl)nc1)[N+](=O)[O-],100%,100%,100%,4.26 µM
O=[N+]([O-])/N=C1\NCCN1Cc1ccc(Cl)nc1 [IMIDACLOPRID],100%,100%,100%,35 µM
Cc1ccc(/N=N/C(=C2/NCCN2Cc2ccc(Cl)nc2)[N+](=O)[O-])cc1C,19.7%,–,–,–
Cc1ccc(/N=N/C(=C2/NCCN2Cc2ccc(Cl)nc2)[N+](=O)[O-])cc1,56.6%,–,–,–
